ChEMBL document CHEMBL1129566 (J Med Chem, 1996)
In brackets after ≈: the same amount, converted by molar mass.

Tests used:
Assay type in all cases: functional
Escherichia coli = assay: In vitro minimum inhibitory concentration required to produce antibacterial activity against Escherichia coli 25922
Procedure, shortened: (§1)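 Two-fold agar dilution on Mueller-Hinton agar. Overnight broth cultures diluted in fresh broth to […]; 10⁴ CFU/spot applied by inoculating apparatus onto plates with graded drug concentrations. Incubated 18 h at 37 °C; MIC taken as the lowest concentration giving complete growth inhibition.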

Streptococcus pneumoniae [1] = assay: Minimum inhibitory concentration for antibacterial activity against Streptococcus pneumoniae Q19 (pen s); procedure, shortened: as §1
Pseudomonas aeruginosa = assay: In vitro minimum inhibitory concentration required to produce antibacterial activity against Pseudomonas aeruginosa ATCC 27853; procedure, shortened: as §1
Citrobacter freundii = assay: In vitro minimum inhibitory concentration required to produce antibacterial activity against Citrobacter freundii 902; procedure, shortened: as §1
Streptococcus pneumoniae [2] = assay: In vitro minimum inhibitory concentration required to produce antibacterial activity against Streptococcus pneumoniae 1/37(pen r); procedure, shortened: as §1
Enterococcus faecalis = assay: In vitro minimum inhibitory concentration required to produce antibacterial activity against Enterococcus faecalis ATCC 29212; procedure, shortened: as §1
Staphylococcus aureus [3] = assay: In vitro minimum inhibitory concentration required to produce antibacterial activity against Staphylococcus aureus 887MSSA; procedure, shortened: as §1
Staphylococcus aureus [4] = assay: In vitro minimum inhibitory concentration required to produce antibacterial activity against Staphylococcus aureus 743 MRSA; procedure, shortened: as §1
Enterobacter cloacae = assay: In vitro minimum inhibitory concentration required to produce antibacterial activity against Enterobacter cloacae 908SSI; procedure, shortened: as §1

Row | Compound | MIC (Escherichia coli) [µg/mL] | MIC (Streptococcus pneumoniae [1]) [µg/mL] | MIC (Pseudomonas aeruginosa) [µg/mL] | MIC (Citrobacter freundii) [µg/mL] | MIC (Streptococcus pneumoniae [2]) [µg/mL] | MIC (Enterococcus faecalis) [µg/mL] | MIC (Staphylococcus aureus [3]) [µg/mL] | MIC (Staphylococcus aureus [4]) [µg/mL] | MIC (Enterobacter cloacae) [µg/mL]
1 | Nc1nc(/C(=N/O)C(=O)N[C@@H]2C(=O)N3C(C(=O)O)=C(/C=C4\CCN(c5ccccc5)C4=O)CS[C@H]23)cs1 | 0.25 (≈ 0.462 µM) | 0.06 (≈ 0.111 µM) | 16 (≈ 29.6 µM) | 0.25 (≈ 0.462 µM) | 2 (≈ 3.7 µM) | 0.25 (≈ 0.462 µM) | 0.5 (≈ 0.925 µM) | 8 (≈ 14.8 µM) | 0.5 (≈ 0.925 µM)
2 | Nc1nc(/C(=N/O)C(=O)N[C@@H]2C(=O)N3C(C(=O)O)=C(/C=C4\CCN(c5ccc(O)c(O)c5)C4=O)CS[C@H]23)cs1 | 0.25 (≈ 0.437 µM) | ≤ 0.06 | 32 (≈ 55.9 µM) | 0.12 (≈ 0.21 µM) | 2 (≈ 3.49 µM) | 0.5 (≈ 0.873 µM) | 2 (≈ 3.49 µM) | 16 (≈ 27.9 µM) | 0.25 (≈ 0.437 µM)
3 | Nc1nc(/C(=N/O)C(=O)N[C@@H]2C(=O)N3C(C(=O)O)=C(/C=C4\CCN(c5cccc([N+](=O)[O-])c5)C4=O)CS[C@H]23)cs1 | 0.12 (≈ 0.205 µM) | ≤ 0.06 | 16 (≈ 27.3 µM) | 0.12 (≈ 0.205 µM) | 2 (≈ 3.42 µM) | 0.12 (≈ 0.205 µM) | 0.5 (≈ 0.854 µM) | 4 (≈ 6.83 µM) | 0.25 (≈ 0.427 µM)
4 | Nc1nc(/C(=N/OCCF)C(=O)N[C@@H]2C(=O)N3C(C(=O)O)=C(/C=C4\CCN(CC(F)(F)F)C4=O)CS[C@H]23)cs1 | 0.5 (≈ 0.844 µM) | ≤ 0.06 | 8 (≈ 13.5 µM) | 1 (≈ 1.69 µM) | 1 (≈ 1.69 µM) | 32 (≈ 54 µM) | 4 (≈ 6.75 µM) | 16 (≈ 27 µM) | 2 (≈ 3.38 µM)
5 | CC(C)CO/N=C(\C(=O)N[C@@H]1C(=O)N2C(C(=O)O)=C(/C=C3\CCN(CC(F)(F)F)C3=O)CS[C@H]12)c1csc(N)n1 | 2 (≈ 3.32 µM) | ≤ 0.06 | 16 (≈ 26.6 µM) | 4 (≈ 6.64 µM) | 1 (≈ 1.66 µM) | 16 (≈ 26.6 µM) | 8 (≈ 13.3 µM) | 4 (≈ 6.64 µM) | 4 (≈ 6.64 µM)
6 | Cc1cc(N2CC/C(=C\C3=C(C(=O)O)N4C(=O)[C@@H](NC(=O)/C(=N\O)c5csc(N)n5)[C@H]4SC3)C2=O)no1 | 0.12 (≈ 0.22 µM) | 0.12 (≈ 0.22 µM) | > 32 | 0.12 (≈ 0.22 µM) | 2 (≈ 3.67 µM) | 0.25 (≈ 0.458 µM) | 1 (≈ 1.83 µM) | 8 (≈ 14.7 µM) | 0.5 (≈ 0.916 µM)
7 | Nc1nc(/C(=N/O)C(=O)N[C@@H]2C(=O)N3C(C(=O)O)=C(/C=C4\CCN(C5CC5)C4=O)CS[C@H]23)cs1 | ≤ 0.06 | 0.03 (≈ 0.0595 µM) | 8 (≈ 15.9 µM) | 0.12 (≈ 0.238 µM) | 2 (≈ 3.96 µM) | 1 (≈ 1.98 µM) | 1 (≈ 1.98 µM) | 8 (≈ 15.9 µM) | 0.12 (≈ 0.238 µM)

Further lines, results first:

Row | MIC (Escherichia coli) [µg/mL] | MIC (Streptococcus pneumoniae [1]) [µg/mL] | MIC (Pseudomonas aeruginosa) [µg/mL] | MIC (Citrobacter freundii) [µg/mL] | MIC (Streptococcus pneumoniae [2]) [µg/mL] | MIC (Enterococcus faecalis) [µg/mL] | MIC (Staphylococcus aureus [3]) [µg/mL] | MIC (Staphylococcus aureus [4]) [µg/mL] | MIC (Enterobacter cloacae) [µg/mL] | Compound
8 | 0.12 (≈ 0.231 µM) | 0.03 (≈ 0.0579 µM) | 16 (≈ 30.9 µM) | 0.12 (≈ 0.231 µM) | 1 (≈ 1.93 µM) | 1 (≈ 1.93 µM) | 1 (≈ 1.93 µM) | 16 (≈ 30.9 µM) | 0.25 (≈ 0.482 µM) | Nc1nc(/C(=N/O)C(=O)N[C@@H]2C(=O)N3C(C(=O)O)=C(/C=C4\CCN(CC5CC5)C4=O)CS[C@H]23)cs1
9 | 0.12 (≈ 0.23 µM) | 0.12 (≈ 0.23 µM) | > 32 | 2 (≈ 3.83 µM) | 2 (≈ 3.83 µM) | 8 (≈ 15.3 µM) | 16 (≈ 30.6 µM) | > 32 | 8 (≈ 15.3 µM) | Nc1nc(/C(=N/O)C(=O)N[C@@H]2C(=O)N3C(C(=O)O)=C(/C=C4\CCN(CC(=O)O)C4=O)CS[C@H]23)cs1
10 | ≤ 0.06 | ≤ 0.06 | 16 (≈ 31.7 µM) | ≤ 0.06 | 1 (≈ 1.98 µM) | 1 (≈ 1.98 µM) | 1 (≈ 1.98 µM) | 16 (≈ 31.7 µM) | 0.25 (≈ 0.495 µM) | C=CCN1CC/C(=C\C2=C(C(=O)O)N3C(=O)[C@@H](NC(=O)/C(=N\O)c4csc(N)n4)[C@H]3SC2)C1=O
11 | ≤ 0.06 | ≤ 0.06 | 8 (≈ 15.9 µM) | 0.12 (≈ 0.239 µM) | 2 (≈ 3.98 µM) | 1 (≈ 1.99 µM) | 1 (≈ 1.99 µM) | 4 (≈ 7.96 µM) | 1 (≈ 1.99 µM) | C#CCN1CC/C(=C\C2=C(C(=O)O)N3C(=O)[C@@H](NC(=O)/C(=N\O)c4csc(N)n4)[C@H]3SC2)C1=O
